ChEMBL document CHEMBL3393003, “1,2,3,9b-Tetrahydro-5H-imidazo[2,1-a]isoindol-5-ones as a new class of respiratory syncytial virus (RSV) fusion inhibitors. Part 2: identification of BTA9881 as a preclinical candidate” (Bioorg Med Chem Lett, 2015)
Values after ≈ are worked out from the molar mass of the structure shown. Active and inactive are the calls of the source. The rule behind the calls is not given here.

What was measured:
[1] = Cytotoxicity against human Hep2 cells assessed as reduction in cell viability after 5 days by MTT assay; format: cell-based, HEp-2
Method in brief: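 Uninfected HEp2 cells (1.0 × 10⁴/well) exposed to serial compound dilutions for 5 days at 37 °C, 5% CO₂. Viability read by MTT (1 mg/ml) metabolism after 2 h incubation.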

[2] = test system: Respiratory syncytial virus; assay: Antiviral activity against respiratory syncytial virus A2 infected in human Hep2 cells assessed as reduction in virus-induced cytopathic effect after 5 days by MTT assay; format: functional, organism-based; conditions: A2, HEp-2, 120 h
Method in brief: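 HEp2 cells (1.0 × 10⁴/well) infected at low moi (RSV A2 at moi 0.01) and added to serial compound dilutions; incubated 5 days at 37 °C, 5% CO₂. CPE read by MTT (1 mg/ml) metabolism after 2 h incubation.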

[3] = Apparent volume of distribution in Sprague-Dawley rat at 3.1 mg/kg, iv; format: ADME, organism-based; parameters: dose 3.1 mg/kg, route intravenous; conditions: in vivo, read-out: Vz
Method in brief: (§1)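 Male Sprague Dawley rats given one IV dose. 3.1 mg/kg: n = 1, in 40% propylene glycol, 10% ethanol and 0.4% Tween80 in water. 2.1 mg/kg: n = 2, in 20 mM citrate (pH 2.6) with 5% glucose and 10% DMSO. Total clearance, Vz and T1/2 derived from plasma levels.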

[4] = Oral bioavailability in Sprague-Dawley rat at 18 mg/kg; format: ADME, organism-based; conditions: in vivo
Method in brief: (§2)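 Male Sprague Dawley rats, n = 2, oral dose as suspension with carboxymethylcellulose. Cmax (µM), T1/2 and F (%) derived from plasma levels.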

[5] = Elimination half life in Sprague-Dawley rat at 3.1 mg/kg, iv; format: ADME, organism-based; parameters: dose 3.1 mg/kg, route intravenous; conditions: in vivo, read-out: beta t1/2 (converted); method in brief: as §1
[6] = Half life in Sprague-Dawley rat at 18 mg/kg, po; format: ADME, organism-based; parameters: dose 18 mg/kg, route oral; conditions: in vivo; method in brief: as §2
[7] = Total clearance in Sprague-Dawley rat at 3.1 mg/kg, iv; format: ADME, organism-based; parameters: dose 3.1 mg/kg, route intravenous; conditions: in vivo; method in brief: as §1
[8] = Cmax in Sprague-Dawley rat at 18 mg/kg, po; format: ADME, organism-based; parameters: dose 18 mg/kg, route oral; conditions: in vivo; method in brief: as §2
[9] = test system: Respiratory syncytial virus; assay: Antiviral activity against respiratory syncytial virus Long infected in human Hep2 cells assessed as reduction in virus-induced cytopathic effect after 5 days by MTT assay; format: functional, organism-based; conditions: HEp-2, 120 h
[10] = Plasma clearance in Sprague-Dawley rat at 1.1 mg/kg, iv; format: ADME, organism-based; parameters: dose 1.1 mg/kg, route intravenous
[11] = test system: Respiratory syncytial virus; assay: Antiviral activity against respiratory syncytial virus B1 infected in human Hep2 cells assessed as reduction in virus-induced cytopathic effect after 5 days by MTT assay; format: functional, organism-based; conditions: B1, HEp-2, 120 h
[12] = Elimination half life in Sprague-Dawley rat at 1.1 mg/kg, iv; format: ADME, organism-based; parameters: dose 1.1 mg/kg, route intravenous; conditions: in vivo, read-out: beta t1/2 (converted)
[13] = Elimination half life in Sprague-Dawley rat at 20 mg/kg, po; format: ADME, organism-based; parameters: dose 20 mg/kg, route oral; conditions: in vivo, read-out: beta t1/2 (converted)
Method in brief: (§3)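 Male Sprague Dawley rats, n = 2, oral dose as suspension in hydroxypropylmethylcellulose, in carboxymethylcellulose, or in 0.5% HPMC/0.5% benzyl alcohol/0.4% Tween80. Cmax (µM), T1/2 and F (%) derived from plasma levels.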

[14] = Kinetic solubility in isotonic phosphate buffer at pH 6.5 by nephelometry; format: physicochemical; conditions: read-out: Kinetic_solubility
Method in brief: (§4)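 Compound dissolved in DMSO and added to 0.01 M HCl (pH 2) or pH 6.5 isotonic phosphate buffer, 1% final DMSO. Solubility range determined by nephelometry.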

[15] = Cmax in Sprague-Dawley rat at 20 mg/kg, po; format: ADME, organism-based; parameters: dose 20 mg/kg, route oral; conditions: in vivo; method in brief: as §3
[16] = Kinetic solubility in 0.01M HCl buffer at pH 2.0 by nephelometry; format: physicochemical; conditions: read-out: Kinetic_solubility; method in brief: as §4
[17] = test system: Respiratory syncytial virus; assay: Potency shift index, ratio of EC50 for respiratory syncytial virus A2 infected in human Hep2 in presence of 1.5 mg/mL Alpha-1-acid glycoprotein to EC50 for respiratory syncytial virus A2 infected in human Hep2 in absence of Alpha-1-acid glycoprotein; format: functional
[18] = Lipophilicity, log D of the compound at pH 7.4 by chromatography; format: physicochemical; conditions: buffer
Method in brief: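 Effective logD measured chromatographically on an LC-ABZ column, octanol-saturated mobile phase at pH 7.4.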

[19] = Apparent volume of distribution in Sprague-Dawley rat at 1.1 mg/kg, iv; format: ADME, organism-based; parameters: dose 1.1 mg/kg, route intravenous; conditions: in vivo, read-out: Vz
[20] = Oral bioavailability in Sprague-Dawley rat at 20 mg/kg; format: ADME, organism-based; conditions: in vivo; method in brief: as §3
[21] = Elimination half life in Sprague-Dawley rat at 2.1 mg/kg, iv; format: ADME, organism-based; parameters: dose 2.1 mg/kg, route intravenous; conditions: in vivo, read-out: beta t1/2 (converted); method in brief: as §1
[22] = Cmax in Sprague-Dawley rat at 21 mg/kg, po; format: ADME, organism-based; parameters: dose 21 mg/kg, route oral; conditions: in vivo; method in brief: as §2
[23] = Apparent volume of distribution in Sprague-Dawley rat at 2.1 mg/kg, iv; format: ADME, organism-based; parameters: dose 2.1 mg/kg, route intravenous; conditions: in vivo, read-out: Vz; method in brief: as §1
[24] = Half life in Sprague-Dawley rat at 21 mg/kg, po; format: ADME, organism-based; parameters: dose 21 mg/kg, route oral; conditions: in vivo; method in brief: as §2
[25] = Total clearance in Sprague-Dawley rat at 2.1 mg/kg, iv; format: ADME, organism-based; parameters: dose 2.1 mg/kg, route intravenous; conditions: in vivo; method in brief: as §1
[26] = Oral bioavailability in Sprague-Dawley rat at 21 mg/kg; format: ADME, organism-based; conditions: in vivo; method in brief: as §2
[27] = test system: Respiratory syncytial virus; assay: Resistance index, ratio of EC50 for drug resistant respiratory syncytial virus Long expressing F protein Q494L mutant to EC50 for wild type Respiratory syncytial virus Long
[28] = Plasma clearance in Sprague-Dawley rat at 8.8 mg/kg, iv; format: ADME, organism-based; parameters: dose 8.8 mg/kg, route intravenous
[29] = test system: Respiratory syncytial virus; assay: Resistance index, ratio of EC50 for drug resistant respiratory syncytial virus B1 expressing F protein L141F mutant to EC50 for wild type Respiratory syncytial virus B1; format: functional
[30] = Elimination half life in Sprague-Dawley rat at 8.8 mg/kg, iv; format: ADME, organism-based; parameters: dose 8.8 mg/kg, route intravenous; conditions: in vivo, read-out: beta t1/2 (converted)
[31] = test system: Respiratory syncytial virus; assay: Antiviral activity against respiratory syncytial virus A2 assessed as inhibition of early virus replication cycle by time of addition assay; format: functional, organism-based
[32] = Cmax in Sprague-Dawley rat at 19 mg/kg, po; format: ADME, organism-based; parameters: dose 19 mg/kg, route oral; conditions: in vivo; method in brief: as §3
[33] = Apparent volume of distribution in Sprague-Dawley rat at 8.8 mg/kg, iv; format: ADME, organism-based; parameters: dose 8.8 mg/kg, route intravenous; conditions: in vivo, read-out: Vz
[34] = Oral bioavailability in Sprague-Dawley rat at 19 mg/kg; format: ADME, organism-based; conditions: in vivo; method in brief: as §3
[35] = test system: Respiratory syncytial virus; assay: Resistance index, ratio of EC50 for VP-14637 resistant respiratory syncytial virus Long expressing F protein D489Y mutant to EC50 for wild type Respiratory syncytial virus Long
[36] = test system: Respiratory syncytial virus; assay: Antiviral activity against respiratory syncytial virus A2 by yield reduction assay; format: functional, organism-based
[37] = Elimination half life in Sprague-Dawley rat at 19 mg/kg, po; format: ADME, organism-based; parameters: dose 19 mg/kg, route oral; conditions: in vivo, read-out: beta t1/2 (converted); method in brief: as §3
[38] = Oral bioavailability in dog; format: ADME, organism-based, Canis lupus familiaris; conditions: in vivo
[39] = test system: Respiratory syncytial virus; assay: Antiviral activity against respiratory syncytial virus A2 by plaque reduction assay; format: functional, organism-based

Cn1cc(C(=O)N2CCN3C(=O)c4cc[n+]([O-])cc4[C@@]32c2ccc(Cl)cc2)c(C(F)(F)F)n1
CC50 at 120 h [1]: > 5 µM | EC50 [2]: 0.01 µM | Vd [3]: 2.1 L/kg | bioavailability [4]: 57% | half-life [5]: 11 h | half-life [6]: 11 h | clearance [7]: 2.2 mL/min/kg | Cmax [8]: 9.3 µM

O=C(c1ccco1)N1CCN2C(=O)c3ccncc3C12c1ccc(Cl)cc1 (racemic)
EC50 [9]: 0.37 µM | CC50 at 120 h [1]: > 19 µM | clearance [10]: 79 mL/min/kg | EC50 [2]: 0.12 µM | EC50 [11]: 0.17 µM | half-life [12]: 2.4 h | half-life [13]: 2.8 h | solubility kinetic [14]: > 100 µg/mL | Cmax [15]: 0.44 µM | solubility kinetic [16]: 50 µg/mL (≈ 132 µM) | Ratio EC50 [17]: 3.6 | chromatographic logD [18]: 2.8 | Vd [19]: 8.7 L/kg | bioavailability [20]: 21%

O=C(c1ccc(F)nc1)N1CCN2C(=O)c3cc[n+]([O-])cc3C12c1ccc(Cl)cc1 (racemic)
CC50 at 120 h [1]: > 17 µM | half-life [21]: 1.7 h | Cmax [22]: 2.5 µM | EC50 [2]: 0.15 µM | Vd [23]: 1.2 L/kg | half-life [24]: 20 h | clearance [25]: 7.9 mL/min/kg | bioavailability [26]: 85%

O=C(c1cccnc1)N1CCN2C(=O)c3ccncc3[C@]12c1ccc(Cl)cc1 [BTA-9881]
EC50 [9]: 0.059 µM | Ratio EC50 [27]: 40 | clearance [28]: 4.5 mL/min/kg | EC50 [2]: 0.048 µM | Ratio EC50 [29]: >100 | EC50 [11]: 0.16 µM | half-life [30]: 4.5 h | Activity [31]: Active | Cmax [32]: 23 µM | Vd [33]: 1.7 L/kg | bioavailability [34]: 100% | Ratio EC50 [35]: >1800 | solubility kinetic [14]: 50 µg/mL (≈ 128 µM) | Activity [36]: Active | half-life [37]: 4.5 h | bioavailability [38]: 100% | solubility kinetic [16]: > 100 µg/mL | Activity [39]: Active | chromatographic logD [18]: 2.1
